The text below walks through data of ChEMBL document CHEMBL1153868, “Novel 8-deaza-5,6,7,8-tetrahydroaminopterin derivatives as dihydrofolate inhibitor: design, synthesis and antifolate activity” (Eur J Med Chem, 2009).

Experiment [1] deals with HeLa. As to the kind of experiment: Cytotoxicity against human HeLa cells after 48 hrs. It counts as functional, cell-based. In short, it runs like this:
(§1)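 Exponentially growing cells maintained in supplemented RPMI-1640 medium. Exposed to a range of compound concentrations for 48 h. Growth inhibition measured by MTT and SRB assays. IC50 reported as the mean of three independent experiments.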

Experiment [2] deals with BGC-823. As to the kind of experiment: Cytotoxicity against human BGC823 cells after 48 hrs. It is filed as functional, cell-based. The note with it: BGC-823, 48 h. The gist of the method:
as §1

In experiment [3] the test system is Bel-7402. The experiment is described as follows: Cytotoxicity against human Bel7402 cells after 48 hrs. It is filed as functional, cell-based. The note with it: Bel-7402, 48 h. In short, it runs like this:
as §1

Experiment [4] concerns HL-60. The experiment is described as follows: Cytotoxicity against human HL60 cells after 48 hrs. The settings on record: HL-60, 48 h. It counts as functional, cell-based. In short, it runs like this: as §1
The target in experiment [5] is T1, Dihydrofolate reductase (Homo sapiens, UniProt P00374).
T1 sequence (P00374 whole entry): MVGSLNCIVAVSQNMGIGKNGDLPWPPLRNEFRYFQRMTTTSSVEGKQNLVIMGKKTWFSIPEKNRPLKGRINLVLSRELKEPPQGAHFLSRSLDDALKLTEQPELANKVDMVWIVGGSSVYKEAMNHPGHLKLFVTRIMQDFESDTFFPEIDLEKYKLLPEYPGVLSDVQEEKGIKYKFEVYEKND
As to the kind of experiment: Inhibition of human recombinant DHFR by spectrophotometry.

pIC50: −log10 of the molar value.

In general, pIC50 refers to the IC50 on a negative log10 scale, so that one unit is a factor of ten. As for `CN(Cc1cnc2nc(N)nc(N)c2n1)c1ccc(C(=O)N[C@@H](CCC(=O)O)C(=O)O)cc1` [METHOTREXATE], the pIC50 in experiment [1] was 7.00; in experiment [2], 6.96; in experiment [3] it was 4.08; in experiment [4], 6.68.

With `Nc1nc(N)c2c(n1)CCC(CNc1ccc(C(=O)NC(CCC(=O)O)C(=O)O)cc1Br)N2CC(Br)CBr` (centres undefined), the pIC50 in experiment [5] is 5.03; in experiment [1], 4.71; in experiment [2], 4.65; in experiment [3], 3.59; in experiment [4], 4.31.

As to `C=CCN1c2c(N)nc(N)nc2CCC1CNc1ccc(C(=O)NC(CCC(=O)O)C(=O)O)cc1Br` (centres undefined), the pIC50 is 5.63 in experiment [5]; 6.05 in experiment [1]; 5.18 in experiment [2]; 5.92 in experiment [3]; 6.24 in experiment [4].

Consider `Nc1nc(N)c2c(n1)CCC(CNc1ccc(C(=O)NC(CCC(=O)O)C(=O)O)cc1)N2` (centres undefined), for which the pIC50 was 6.25 in experiment [5]; 6.02 in experiment [1]; 6.36 in experiment [2]; 4.06 in experiment [3]; 6.05 in experiment [4].

Turning to `C=CCN1c2c(N)nc(N)nc2CCC1CNc1ccc(C(=O)NC(CCC(=O)O)C(=O)O)cc1` (centres undefined), the pIC50 is 5.85 in experiment [5]; 5.11 in experiment [1]; 5.28 in experiment [2]; 4.37 in experiment [3]; 6.15 in experiment [4].

Regarding `C=CCN(CC1CCc2nc(N)nc(N)c2N1CC=C)c1ccc(C(=O)NC(CCC(=O)O)C(=O)O)cc1` (centres undefined), the pIC50 was 5.67 in experiment [5]; 4.66 in experiment [1]; 5.61 in experiment [2]; 5.15 in experiment [3]; 5.85 in experiment [4].
